Drawing on ChEMBL document CHEMBL4257556, “Novel 1,3,4-thiadiazole-chalcone hybrids containing catechol moiety: synthesis, antioxidant activity, cytotoxicity and DNA interaction studies” (Medchemcomm, 2018), this text covers Activity and IC50 for one molecule.

Structures are written as SMILES. Calls of active or inactive are those of the source. No cut-off for these calls is given here.

One test concerns Calf thymus DNA. The test can be described thus: Binding affinity to calf thymus DNA assessed as hyperchromism at 20 uM after 90 mins by UV/visible spectrophotometric analysis. In kind it is nucleic-acid assay. The following applies: Bos taurus. In a few lines: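 CT-DNA stock in 10 mM Tris-HCl pH 7.9 (A260/A280 1.89–2.01; concentration from ε260 6600 M–1 cm–1). Compound (10, 20 or 40 μM) plus CT-DNA (95 μM) in 40 mM bicarbonate pH 8.4, 37 °C 90 min; spectra 200–800 nm. Hyper/hypochromism at 259 nm from bound versus summed free compound and DNA extinction; triplicate.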

The test system of the next test is A549. As to the kind of experiment: Cytotoxicity against human A549 cells assessed as decrease in cell survival after 72 hrs by MTT assay. In kind it is functional, cell-based. The following applies: A549, 72 h. The method, boiled down:
(§1)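 HeLa (2000/well), A549 and MRC-5 (5000/well) seeded 20 h before treatment; HL-60 (7000/well) 2 h before. Five concentrations (6.25–100 μM or 3.125–50 μM) from 5 mM DMSO stocks, final DMSO ≤1%, 72 h; survival by MTT. Cisplatin positive control; three independent experiments in triplicate.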
For orientation: Tetrazolium dyes change colour on reduction, which living cells bring about.

Test [1] relates to HeLa. As to the kind of experiment: Cell cycle arrest in human HeLa cells assessed as accumulation at G2/M phase at 2 times IC50 after 24 hrs by propidium iodide staining-based flow cytometric method. The format is functional. The method, boiled down:
(§2)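 HeLa cells treated 24 h at IC50 or 2×IC50 (from 72 h assay), fixed in 70% ethanol, stored at –20 °C ≥1 week, RNase A 30 min 37 °C, propidium iodide stained; flow cytometry, 10 000 gated events. Mean ± SD of three independent experiments; one-way ANOVA with Dunnett's post-test, p < 0.05.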
A general note: Flow cytometry measures light scatter and fluorescence of single cells or particles in a stream.

For the next test, the system named is MRC5. As to the kind of experiment: Cytotoxicity against human MRC5 cells assessed as decrease in cell survival after 72 hrs by MTT assay. The format is cell-based. The conditions noted are these: MRC5, 72 h. In a few lines: as §1
In test [2] the test system is HeLa. As to the kind of experiment: Cell cycle arrest in human HeLa cells assessed as accumulation at sub-G1 phase at 2 times IC50 after 24 hrs in presence of caspase-8 inhibitor Z-IETD-FMK by propidium iodide-staining based flow cytometric method. In kind it is functional. In a few lines: (§3)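 HeLa cells pretreated 2 h with 40 μM peptide caspase inhibitor (Z-DEVD-FMK caspase-3, Z-IETD-FMK caspase-8 or Z-LEHD-FMK caspase-9), then exposed to 2×IC50 compound; subG1 fraction by propidium iodide flow cytometry, compared with samples lacking inhibitor.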

The test system of test [3] is HeLa. As to the kind of experiment: Cell cycle arrest in human HeLa cells assessed as accumulation at sub-G1 phase at IC50 and 2 times IC50 after 24 hrs by propidium iodide staining-based flow cytometric method. In kind it is functional. In a few lines: as §2
In the next test the test system is HL-60. The test can be described thus: Cytotoxicity against human HL60 cells assessed as decrease in cell survival after 72 hrs by MTT assay. In kind it is functional, cell-based. The conditions noted are these: HL-60, 72 h. The method, boiled down: as §1
A short description of test [4]: Antioxidant activity assessed as DPPH free radical scavenging activity after 30 mins. In kind it is functional. The method, boiled down:
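DPPH (0.05 mM in methanol) mixed with equal volume of compound (DMSO solution diluted in methanol), kept in dark at room temperature 30 min; absorbance at 517 nm, methanol control, ascorbic acid positive control. IC50 = concentration giving 50% of maximum scavenging; mean ± SD of independent triplicate experiments.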
(DPPH is a stable violet radical that fades when it is reduced.)

Test [5] concerns HeLa. As to the kind of experiment: Cell cycle arrest in human HeLa cells assessed as accumulation at G2/M phase at IC50 after 24 hrs by propidium iodide staining-based flow cytometric method. The format is functional. In a few lines: as §2
The test system of test [6] is HeLa. As to the kind of experiment: Cell cycle arrest in human HeLa cells assessed as accumulation at sub-G1 phase at 2 times IC50 after 24 hrs in presence of caspase-3 inhibitor Z-DEVD-FMK by propidium iodide-staining based flow cytometric method. In kind it is functional. The method, boiled down:
as §3

Test [7] concerns HeLa. The test can be described thus: Upregulation of miR-206 expression in human HeLa cells at 10 uM after 24 hrs by RT-qPCR method. The format is functional, cell-based.

`Cc1cccc(C(=O)/C=C/c2ccc(C(=O)Nc3nnc(-c4ccc(O)c(O)c4)s3)cc2)c1`: in the test with Calf thymus DNA, the Activity was -7.36%. The IC50 with A549 stood at 27.9 µM; in the test on MRC5, 34.2 µM; in the test on HL-60, 8.39 µM; in test [4] it was 17.2 µM. The result with HeLa [1], in the test on HeLa [3], with HeLa [5] and in the test with HeLa [7] was Active. The outcome in the test on HeLa [2] and in the test with HeLa [6] was inactive.

As usually defined, the IC50 is the midpoint of a concentration-inhibition curve.
